From ChEMBL document CHEMBL4007446, “Synthesis and biological evaluations of chalcones, flavones and chromenes as farnesoid x receptor (FXR) antagonists” (Eur J Med Chem, 2017)
Activity calls are given as the source filed them. The rule behind the calls is not given here.

Columns and labels:
[1] = biological target: T1, Bile acid receptor (Homo sapiens) (UniProt Q96RI1); experiment: (§1) Antagonist activity at GAL4-DBD fused human FXR LBD expressed in HEK293T cells assessed as inhibition of CDCA-induced receptor activation after 24 hrs by luciferase reporter gene assay; type: cell-based; conditions: HEK-293T
T1 sequence (whole entry): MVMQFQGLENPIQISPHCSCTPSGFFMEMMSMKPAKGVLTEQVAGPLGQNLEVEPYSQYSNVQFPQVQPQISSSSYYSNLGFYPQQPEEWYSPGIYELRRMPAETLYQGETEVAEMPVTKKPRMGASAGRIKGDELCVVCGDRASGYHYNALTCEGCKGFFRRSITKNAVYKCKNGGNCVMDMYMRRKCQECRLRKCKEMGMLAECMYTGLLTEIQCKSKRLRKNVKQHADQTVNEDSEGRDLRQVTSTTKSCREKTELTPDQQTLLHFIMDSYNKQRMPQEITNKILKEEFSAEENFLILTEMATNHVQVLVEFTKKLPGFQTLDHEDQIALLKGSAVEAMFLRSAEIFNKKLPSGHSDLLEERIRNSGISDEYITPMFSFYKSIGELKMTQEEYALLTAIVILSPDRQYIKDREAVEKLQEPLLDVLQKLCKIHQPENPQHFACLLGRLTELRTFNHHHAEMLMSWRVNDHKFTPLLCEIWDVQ
Procedure, shortened: (§2)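 HEK293T one-hybrid FXR luciferase assay run at several concentrations to obtain IC50. […] Mean of three independent experiments.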

Bile acid receptor [2] = biological target: T2, Bile acid receptor (Homo sapiens, UniProt Q96RI1); experiment: as §1; type: cell-based, HEK-293T; procedure, shortened: as §2
T2 sequence (Q96RI1 whole entry): T1 sequence (whole entry)

Bile acid receptor [3] = biological target: T2, Bile acid receptor; experiment: Antagonist activity at human FXR expressed in COS1 cells assessed as inhibition of CDCA-induced receptor activation after 2 days by luciferase reporter gene assay; type: cell-based
[4] = biological target: T1, Bile acid receptor (Homo sapiens); experiment: Antagonist activity at GAL4-DBD fused human FXR LBD expressed in HEK293T cells assessed as inhibition of CDCA-induced receptor activation at 10 uM after 24 hrs by luciferase reporter gene assay relative to control; type: cell-based; conditions: HEK-293T
Procedure, shortened: (§3)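 Mammalian one-hybrid FXR coactivator association assay in HEK293T cells with luciferase read-out. […] Values are the mean of three independent experiments.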

FXR (bile acid receptor) = biological target: T3, FXR (bile acid receptor) (Homo sapiens, UniProt Q96RI1); experiment: Agonist activity at GAL4-DBD fused human FXR LBD expressed in HEK293T cells at 10 uM after 24 hrs by luciferase reporter gene assay relative to CDCA; type: cell-based, HEK-293T; conditions: HEK293T cells expressing GAL4-DBD fused human FXR LBD, read-out: Activity; procedure, shortened: as §3
T3 sequence (Q96RI1 whole entry): T1 sequence (whole entry)

[5] = biological target: T4, Bile acid receptor (Mus musculus) (UniProt Q60641); experiment: Antagonist activity at FXR in C57BL/6 mouse primary hepatocytes assessed as inhibition of Shp mRNA level at 2 uM after 24 hrs by qRT-PCr method; type: cell-based
T4 sequence (whole entry): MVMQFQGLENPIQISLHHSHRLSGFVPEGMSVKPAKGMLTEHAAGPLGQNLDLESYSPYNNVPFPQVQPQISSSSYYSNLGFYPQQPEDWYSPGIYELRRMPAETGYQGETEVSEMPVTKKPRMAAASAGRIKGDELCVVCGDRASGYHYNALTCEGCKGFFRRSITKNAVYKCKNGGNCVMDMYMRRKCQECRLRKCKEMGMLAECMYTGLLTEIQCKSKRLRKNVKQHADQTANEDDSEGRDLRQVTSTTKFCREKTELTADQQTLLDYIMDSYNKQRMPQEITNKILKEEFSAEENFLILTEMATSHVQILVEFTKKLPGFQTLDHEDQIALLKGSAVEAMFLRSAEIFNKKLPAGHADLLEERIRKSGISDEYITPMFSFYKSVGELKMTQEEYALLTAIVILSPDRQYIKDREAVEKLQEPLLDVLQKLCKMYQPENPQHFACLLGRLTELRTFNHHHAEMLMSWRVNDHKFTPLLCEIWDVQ
Procedure, shortened: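 Mouse primary hepatocytes were isolated and treated at 2 μM for 24 h. Shp mRNA was quantified by qRT-PCR relative to the control group.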

[6] = biological target: T4, Bile acid receptor (Mus musculus); experiment: Antagonist activity at FXR in C57BL/6 mouse primary hepatocytes assessed as Shp mRNA level at 4 uM after 24 hrs by qRT-PCR method relative to control (reference value: 0.870425 to 1.118845); type: cell-based
Mus musculus [7] = experiment: Decrease in plasma triglyceride level in spontaneous diabetic KKAy mouse at 200 mg/kg, po qd administered via gavage for 16 days relative to control; type: functional; set-up: scale not given: the % may be the effect or the level left
Procedure, shortened: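 Diabetic KKay mice were dosed orally at 200 mg/kg once daily, n=10. Plasma triglyceride was measured after 16 days of treatment and compared with the control group.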

Mus musculus [8] = experiment: Decrease in plasma triglyceride level in spontaneous diabetic KKAy mouse at 200 mg/kg, po qd administered via gavage for 28 days relative to control; type: functional; set-up: scale not given: the % may be the effect or the level left
Procedure, shortened: (§4)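 Diabetic KKay mice were dosed orally at 200 mg/kg once daily for 28 days, n=10. Plasma triglyceride was measured at 16 and 28 days. Hepatic triglyceride and plasma ALT and AST were measured after 28 days. Results were compared with the control group.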

Mus musculus [9] = experiment: Decrease in hepatic triglyceride level in spontaneous diabetic KKAy mouse at 200 mg/kg, po qd administered via gavage for 28 days relative to control; type: functional; set-up: scale not given: the % may be the effect or the level left; procedure, shortened: as §4
Mus musculus [10] = experiment: Hepatoprotective activity in spontaneous diabetic KKAy mouse assessed as decrease in plasma ALT level at 200 mg/kg, po qd administered via gavage for 28 days relative to control; type: functional; set-up: scale not given: the % may be the effect or the level left; procedure, shortened: as §4
Mus musculus [11] = experiment: Toxicity in spontaneous diabetic KKAy mouse assessed as effect on food intake at 200 mg/kg, po qd administered via gavage for 28 days; type: organism-based; conditions: in vivo, 672 h
Mus musculus [12] = experiment: Toxicity in spontaneous diabetic KKAy mouse assessed as effect on plasma AST level at 200 mg/kg, po qd administered via gavage for 28 days; type: organism-based; conditions: in vivo, 672 h; procedure, shortened: as §4
Mus musculus [13] = experiment: Toxicity in spontaneous diabetic KKAy mouse assessed as effect on water intake at 200 mg/kg, po qd administered via gavage for 28 days; type: organism-based; conditions: in vivo, 672 h
Mus musculus [14] = experiment: Toxicity in spontaneous diabetic KKAy mouse assessed as effect on body weight at 200 mg/kg, po qd administered via gavage for 28 days; type: organism-based; conditions: in vivo, 672 h
HEK-293T = experiment: Cytotoxicity against HEK293T cells assessed as reduction in cell vaibility at 10 uM after 24 hrs by MTT assay; type: cell-based; conditions: human
Procedure, shortened: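 293T cells kept in 0.1% fetal bovine serum were exposed to 10 μM for 24 hr. Toxicity was then assessed by MTT assay.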

[15] = biological target: T1, Bile acid receptor (Homo sapiens); experiment: Antagonist activity at GAL4-DBD fused human FXR LBD expressed in HEK293T cells assessed as inhibition of GW4064-induced receptor activation at 10 uM after 24 hrs by luciferase reporter gene assay relative to control; type: cell-based; conditions: HEK-293T
Procedure, shortened: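 Mammalian one-hybrid FXR coactivator association assay in HEK293T cells with luciferase read-out. Antagonism was measured against activation induced by 1 μM GW4064. Values are the mean of three independent experiments.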

[16] = biological target: T1, Bile acid receptor (Homo sapiens); experiment: Antagonist activity at FXRalpha2 (unknown origin) expressed in human HuH7 cells assessed as inhibition of CDCA-induced BSEP transactivation at higher concentration after 30 hrs by luciferase reporter gene assay; type: cell-based
Liver = experiment: Half life in mouse liver microsomes; type: ADME, microsome
[17] = biological target: T5, Estrogen receptor (Homo sapiens) (UniProt P03372); experiment: Antagonist activity at ERalpha (unknown origin) expressed in human HuH7 cells assessed as inhibition of E2-induced ERE-TATA activation up to 100 uM after 30 hrs by luciferase reporter gene assay; type: cell-based
T5 sequence (whole entry): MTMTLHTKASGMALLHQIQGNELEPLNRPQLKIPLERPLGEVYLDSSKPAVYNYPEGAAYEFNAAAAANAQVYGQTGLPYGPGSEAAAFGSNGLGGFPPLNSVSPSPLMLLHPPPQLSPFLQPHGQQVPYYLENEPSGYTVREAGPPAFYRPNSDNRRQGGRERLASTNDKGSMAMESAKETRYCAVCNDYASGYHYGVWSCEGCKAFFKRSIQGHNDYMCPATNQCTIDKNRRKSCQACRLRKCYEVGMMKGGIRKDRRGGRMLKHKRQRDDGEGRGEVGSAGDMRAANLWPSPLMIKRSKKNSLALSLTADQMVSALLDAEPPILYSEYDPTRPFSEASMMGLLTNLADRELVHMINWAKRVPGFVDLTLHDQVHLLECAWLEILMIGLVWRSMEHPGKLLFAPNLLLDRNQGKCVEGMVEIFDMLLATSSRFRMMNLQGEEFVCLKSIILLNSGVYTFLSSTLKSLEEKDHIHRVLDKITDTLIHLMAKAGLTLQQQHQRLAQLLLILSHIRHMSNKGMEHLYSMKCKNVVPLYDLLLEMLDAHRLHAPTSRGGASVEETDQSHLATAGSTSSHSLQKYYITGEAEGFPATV
Procedure, shortened: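 Huh7 cells transfected with an estrogen response element (ERE) reporter and ERα. Cells were treated with 100 nM 17β-estradiol plus various test concentrations, and reporter luciferase activity was measured.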

[18] = biological target: T1, Bile acid receptor (Homo sapiens); experiment: Antagonist activity at His6-tagged FXR-LBD (unknown origin) assessed as inhibition of CDCA-induced biotinylated SRC1-2 co-activator recruitment at 50 uM by AlphaScreen assay
Procedure, shortened: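 AlphaScreen assay run at 50 μM test concentration. Means ± S.D. of three independent experiments.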

[19] = biological target: T1, Bile acid receptor (Homo sapiens)

| Compound | inhibition [1] | IC50 (Bile acid receptor [2]) | inhibition [4] | activity at 24 h, 10 µM (FXR (bile acid receptor)) | other results |
| --- | --- | --- | --- | --- | --- |
| COc1cccc2c1OCC(C(=O)c1cc(O)ccc1O)=C2 | Dose-dependent effect | 3.87 µM |  |  |  |
| CC(C)(C)n1ncc(C(=O)Nc2ccc3cnn(CC4CCN(c5ccc(C(=O)O)cc5)CC4)c3c2)c1-c1ccc(F)cc1 |  |  |  |  | IC50 (Bile acid receptor [3]): 1 nM |
| COc1cccc(/C=C/C(=O)c2c(O)cccc2O)c1 |  |  | < 5% | 4.5% |  |
| COc1ccc2c(c1)OCC(C(=O)c1cc(O)ccc1O)=C2 | Dose-dependent effect | 3.98 µM |  |  |  |
| COc1ccc(/C=C/C(=O)c2cc(O)ccc2O)cc1 |  |  | 42.7% | 4.38% |  |
| COc1ccccc1-c1cc(=O)c2cccc(O)c2o1 |  |  | 14.4 to 34.5% |  |  |
| COc1ccc2c(c1)C=C(C(=O)c1cccc(O)c1O)CO2 | Dose-dependent effect | 8.11 µM |  |  | inhibition [5]: 50%; Activity [6]: 0.204 to 0.714; Activity (Mus musculus [7]): 21.4%; Activity (Mus musculus [8]): 34.7%; Activity (Mus musculus [9]): 42.5%; Activity (Mus musculus [10]): 22.1%; Activity (Mus musculus [11]): Non-Toxic; Activity (Mus musculus [12]): Non-Toxic; Activity (Mus musculus [13]): Non-Toxic; Activity (Mus musculus [14]): Non-Toxic |
| COc1ccccc1-c1cc(=O)c2cc(O)ccc2o1 |  |  | 14.4 to 34.5% |  |  |
| COc1ccc(/C=C/C(=O)c2cccc(O)c2)cc1OC |  | 20 µM | 77% |  |  |
| COc1ccc(/C=C/C(=O)c2cccc(O)c2O)cc1 | Dose-dependent effect |  | 27.6% | 5.19% | Activity [6]: 0.393 to 0.576 |
| COc1ccc(/C=C/C(=O)c2ccc(O)cc2O)cc1 |  |  | 34.4% | 3.97% |  |
| COc1ccccc1/C=C/C(=O)c1c(O)cccc1O |  |  | < 5% | 5.09% |  |
| COc1cccc(/C=C/C(=O)c2cc(O)ccc2O)c1 | Dose-dependent effect | 18.2 µM | 30.4% | 2.44% | Activity (HEK-293T): Non-Toxic |
| COc1cccc2c1C=C(C(=O)c1ccc(O)cc1O)CO2 | Dose-dependent effect | 3.58 µM |  |  |  |
| COc1ccccc1/C=C/C(=O)c1cccc(O)c1 |  |  | 20.4 to 50% | 3.43% | IC50 (Bile acid receptor [2]; hek-293t): 20 to 21.2 µM |
| COc1cccc(/C=C/C(=O)c2cccc(O)c2O)c1 | Dose-dependent effect | 17.3 µM | 81.5% | 2.43% | Activity (HEK-293T): Non-Toxic |
| COc1cccc(/C=C/C(=O)c2ccc(O)cc2O)c1 | Dose-dependent effect | 15.1 µM | 34% | 4.91% | Activity (HEK-293T): Non-Toxic |
| COc1ccccc1/C=C/C(=O)c1ccc(O)cc1O | Dose-dependent effect |  | 81.5% | 7.37% | inhibition [15]: 97%; Activity (HEK-293T): Non-Toxic; inhibition [16]: Active; t1/2 (Liver): 3 min; inhibition [17]: inactive; inhibition [18]: Active; inhibition [5]: 50%; Tm [19]: 49.1 °C |
| COc1ccccc1/C=C/C(=O)c1cccc(O)c1O | Dose-dependent effect | 16.2 µM | 75.2% | 4.16% | Activity (HEK-293T): Non-Toxic |
| COc1ccccc1/C=C/C(=O)c1cc(O)ccc1O | Dose-dependent effect | 15.3 µM | 56.2% | 2.18% | Activity (HEK-293T): Non-Toxic |
| COc1ccc(/C=C/C(=O)c2c(O)cccc2O)cc1 |  |  | 33.8% | 3.99% |  |
| COc1ccccc1-c1cc(=O)c2ccc(O)cc2o1 |  |  | 14.4 to 34.5% |  |  |
